This passage reports Activity and inhibition results from ChEMBL document CHEMBL1142140, “Activity of ribavirin against Hantaan virus correlates with production of ribavirin-5'-triphosphate, not with inhibition of IMP dehydrogenase” (2007).

Activity calls are given as the source filed them. No cut-off for these calls is given here.

The test system of experiment [1] is Vero. The experiment is described as follows: RBV metabolism in Vero E6 cells assessed as RBV-MP concentration at 40 ug/ml after 24 h. The format is functional, Chlorocebus sabaeus. The gist of the method: (§1)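 Vero E6 cells were given [3H]RBV for 24 h at 37°C, alone or with added MPA (experiment 1) or guanosine (experiment 2). Perchloric acid extracts were resolved on SAX HPLC, and RBV-MP and RBV-TP were quantified by counting 1-min fractions. Values are the mean ± SD of three measurements, and the experiment was repeated twice.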

Experiment [2] in a line: Inhibition of viral RNA levels in HTNV76-118-infected Vero E6 cells at 0.5 ug/ml. It is filed as functional, Hantaan virus. As to conditions: Orthohantavirus hantanense, 76-118, Vero.
Experiment [3] deals with Vero. The experiment is described as follows: RBV metabolism in Vero E6 cells assessed as RBV-TP concentration at 10 ug/ml after 24 h. The format is functional, Chlorocebus sabaeus. The method in brief: as §1
Experiment [4] is described as follows: Inhibition of viral RNA levels in HTNV 76-118-infected Vero E6 cells at 40 ug/ml after 3 days. The format is functional, Hantaan virus. The following applies: Orthohantavirus hantanense, 76-118, Vero, 72 h.
Experiment [5] deals with Vero. Kind of experiment: RBV metabolism in Vero E6 cells assessed as RBV-MP concentration at 10 ug/ml after 24 h. It is filed as functional, Chlorocebus sabaeus. The method in brief: as §1
Experiment [6] relates to Vero. The experiment is described as follows: Decrease in GTP level in Vero E6 cells at 40 ug/ml after 24 h. It is filed as functional, Chlorocebus sabaeus. The arrangement: scale not given: the % may be the effect or the level left.
The test system of experiment [7] is Vero. The experiment is described as follows: Decrease in GTP level in Vero E6 cells at 10 ug/ml. The format is functional, Chlorocebus sabaeus. The arrangement: scale not given: the % may be the effect or the level left. The method in brief: (§2)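 Confluent 3-day-old Vero E6 cells incubated at 37°C with drug: 10 μg/ml RBV or 2.5 μg/ml MPA over a 0–72 h time course; RBV for 4 h; 10 μg/ml guanosine for 24 h. Ice-cold 0.5 M perchloric acid extracts neutralized with KOH, then SAX HPLC with an NH4H2PO4 gradient from pH 2.8 to 3.7. GTP and ATP read at 260 nm; mean of three measurements.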

In experiment [8] the test system is Vero. Kind of experiment: Decrease in GTP level in Vero E6 cells at 40 ug/ml after 4 h. The format is functional, cell-based. As to conditions: Chlorocebus sabaeus. The method in brief:
as §2

Experiment [9] relates to Vero. Kind of experiment: RBV metabolism in Vero E6 cells assessed as RBV-TP concentration at 40 ug/ml after 24 h. The format is functional, Chlorocebus sabaeus. The method in brief: as §1
Experiment [10] has as its system Vero. The experiment is described as follows: Inhibition of MPA effect on viral RNA in HTNV 76-118-infected Vero E6 cells at 35 uM. It is filed as functional, cell-based. As to conditions: Hantaan virus.
The test system of experiment [11] is Vero. Kind of experiment: Effect on metabolism of 40 ug/ml RBV in Vero E6 cells assessed as RBV-MP concentration at 10 ug/ml after 24 h. The format is functional, Chlorocebus sabaeus. The method in brief:
as §1

The test system of experiment [12] is Vero. The experiment is described as follows: Effect on metabolism of 10 ug/ml RBV in Vero E6 cells assessed as RBV-TP concentration at 10 ug/ml after 24 h. The format is functional, Chlorocebus sabaeus. The method in brief: as §1
In experiment [13] the test system is Vero. The experiment is described as follows: Inhibition of 1 ug/ml RBV-induced depression in intracellular GTP level in Vero E6 cells at 35 uM after 24 h. The format is functional, cell-based. As to conditions: Chlorocebus sabaeus.
Experiment [14] relates to Vero. The experiment is described as follows: Effect on metabolism of 40 ug/ml RBV in Vero E6 cells assessed as RBV-TP concentration at 10 ug/ml after 24 h. It is filed as functional, Chlorocebus sabaeus. The method in brief: as §1
Experiment [15] concerns Vero. Kind of experiment: Increase in GTP level in Vero E6 cells at 35 uM after 24 hr relative to control. The format is functional, Chlorocebus sabaeus. The method in brief:
as §2

Experiment [16] deals with Vero. Kind of experiment: Inhibition of 40 ug/ml RBV-induced depression in intracellular GTP level in Vero E6 cells at 35 uM after 24 h. As to conditions: Chlorocebus sabaeus. The format is functional, cell-based. The gist of the method: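 Vero E6 cells were treated for 24 h with 40 μg/ml RBV, with or without 10 μg/ml guanosine. Acid-soluble (perchloric acid) extracts were run on SAX HPLC, and GTP and ATP were quantified by UV at 260 nm. Values are the mean of three measurements.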

Experiment [17] relates to Vero. The experiment is described as follows: Effect on metabolism of 10 ug/ml RBV in Vero E6 cells assessed as RBV-MP concentration at 10 ug/ml after 24 h. It is filed as functional, Chlorocebus sabaeus. The method in brief:
as §1

Experiment [18] deals with Vero. Kind of experiment: Effect on metabolism of 40 ug/ml RBV in Vero E6 cells assessed as RBV-TP concentration at 2 ug/ml after 24 h. It is filed as functional, Chlorocebus sabaeus. The gist of the method: as §1
For experiment [19], the system named is Vero. The experiment is described as follows: Effect on metabolism of 40 ug/ml RBV in Vero E6 cells assessed as RBV-TP concentration at 5 ug/ml after 24 h. The format is functional, Chlorocebus sabaeus. The method in brief: as §1
Experiment [20] relates to Vero. Kind of experiment: Effect on metabolism of 10 ug/ml RBV in Vero E6 cells assessed as RBV-TP concentration at 2 ug/ml after 24 h. It is filed as functional, Chlorocebus sabaeus. The method in brief: as §1
The subject of experiment [21] is Vero. Kind of experiment: Effect on metabolism of 40 ug/ml RBV in Vero E6 cells assessed as RBV-MP concentration at 1 ug/ml after 24 h. It is filed as functional, Chlorocebus sabaeus. The method in brief:
as §1

Experiment [22] deals with Vero. The experiment is described as follows: Decrease in GTP level in Vero E6 cells at 2.5 ug/ml. The format is functional, Chlorocebus sabaeus. The arrangement: scale not given: the % may be the effect or the level left. The gist of the method:
as §2

Experiment [23] deals with Vero. Kind of experiment: Effect on metabolism of 10 ug/ml RBV in Vero E6 cells assessed as RBV-MP concentration at 1 ug/ml after 24 h. The format is functional, Chlorocebus sabaeus. The method in brief:
as §1

The subject of experiment [24] is Vero. The experiment is described as follows: Effect on metabolism of 10 ug/ml RBV in Vero E6 cells assessed as RBV-MP concentration at 5 ug/ml after 24 h. It is filed as functional, Chlorocebus sabaeus. The gist of the method: as §1
Experiment [25] relates to Vero. The experiment is described as follows: Effect on metabolism of 10 ug/ml RBV in Vero E6 cells assessed as RBV-MP concentration at 2 ug/ml after 24 h. The format is functional, Chlorocebus sabaeus. The method in brief:
as §1

Experiment [26] is described as follows: Inhibition of viral RNA levels in HTNV76-118-infected Vero E6 cells at 10 ug/ml. It is filed as functional, Hantaan virus. The following applies: Orthohantavirus hantanense, 76-118, Vero.
Experiment [27] deals with Vero. Kind of experiment: Effect on metabolism of 40 ug/ml RBV in Vero E6 cells assessed as RBV-MP concentration at 5 ug/ml after 24 h. It is filed as functional, Chlorocebus sabaeus. The method in brief: as §1
Experiment [28] deals with Vero. Kind of experiment: Effect on metabolism of 40 ug/ml RBV in Vero E6 cells assessed as RBV-MP concentration at 2 ug/ml after 24 h. It is filed as functional, Chlorocebus sabaeus. The method in brief: as §1
For experiment [29], the system named is Vero. Kind of experiment: Effect on metabolism of 40 ug/ml RBV in Vero E6 cells assessed as RBV-TP concentration at 1 ug/ml after 24 h. It is filed as functional, Chlorocebus sabaeus. The gist of the method: as §1
In experiment [30] the test system is Vero. Kind of experiment: Effect on metabolism of 10 ug/ml RBV in Vero E6 cells assessed as RBV-TP concentration at 1 ug/ml after 24 h. It is filed as functional, Chlorocebus sabaeus. The method in brief:
as §1

The subject of experiment [31] is Vero. Kind of experiment: Effect on metabolism of 10 ug/ml RBV in Vero E6 cells assessed as RBV-TP concentration at 5 ug/ml after 24 h. It is filed as functional, Chlorocebus sabaeus. The gist of the method: as §1

As usually defined, the inhibition is the change of the read-out against control, counted positive when it falls. On to `NC(=O)c1ncn([C@@H]2O[C@H](CO)[C@@H](O)[C@H]2O)n1` [RIBAVIRIN], for which the Activity with Vero [1] worked out at 3.2 pmol; in the experiment with Vero [3], 6.5 pmol; in the experiment with Vero [5], 1.1 pmol; with Vero [6], 50%; with Vero [7], 40%; with Vero [9], 22 pmol. Moreover, in experiment [2], the inhibition at 0.5 µg/mL was -80%. The inhibition at 40 µg/mL in experiment [4] was 99.9%. Moreover, the result in the experiment with Vero [8] was Active.

As for `Nc1nc2c(ncn2[C@@H]2O[C@H](CO)[C@@H](O)[C@H]2O)c(=O)[nH]1` [GUANOSINE], the result in the experiment with Vero [10], in the experiment on Vero [13] and in the experiment with Vero [16] was Active. The Activity in the experiment on Vero [11] is 8.6 pmol; with Vero [12], 14 pmol; in the experiment on Vero [14] it was 65 pmol; with Vero [15] it was 145%; in the experiment on Vero [17], 1.9 pmol.

Turning to `COc1c(C)c2c(c(O)c1C/C=C(\C)CCC(=O)O)C(=O)OC2` [MYCOPHENOLIC ACID], the Activity is on record as 27 pmol in the experiment on Vero [18]; 26 pmol with Vero [19]; 6.8 pmol with Vero [20]; 4.2 pmol in the experiment with Vero [21]; 90% with Vero [22]; 1.3 pmol in the experiment on Vero [23]. For the same compound, the Activity is listed as 1.2 pmol in the experiment with Vero [24]; 1.3 pmol with Vero [25]; 80% with Vero [6]; 3.9 pmol in the experiment with Vero [27]; 3.8 pmol in the experiment with Vero [28]; 26 pmol in the experiment with Vero [29]. Moreover, the Activity in the experiment with Vero [30] amounted to 7.8 pmol; with Vero [31] it was 7 pmol. In addition, the inhibition at 10 µg/mL in experiment [26] is -70%.
